These results are taken from the RNAGym collection of RNA variant scans (doi:10.1126/science.aae0568).

The chains are these.
B1: tRNA (parent)
chain: GUUCCGUUGGCGUAAUGGUAACGCGUCUCCCUCCUAAGGAGAAGACUGCGGGUUCGAGUCCCGUACGGAACG

Variants at the floor of the assay were thinned out. Where only a bound is given, the exact number is not on record here.

In this series the parent is B1. Briefly: yeast fitness relative to wild type (ratio to wild type); higher = fitter; tRNA-Arg(CCU), competitive growth, 37 C, YPD. The essentials:
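Gene amplicons from the start population and from each of six end populations were read by 100-nucleotide paired-end sequencing. Those end populations came from pooled Saccharomyces cerevisiae strains carrying tRNA-Arg(CCU) gene variants at the native locus, competed in YPD at 37°C for 24 hours. Fitness relative to wild type was worked out from changes in genotype frequencies. Genotypes needed ≥ 100 starting reads, and estimates < 0.5 were set to 0.5.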
On to C22U U35C C49U, for which the yeast fitness was not above 0.5. Regarding A14U A37U C61G C62U, the yeast fitness was not above 0.5. On to G12A A36G U47G A65U, for which the yeast fitness amounted to 0.646.

As for C61A G68U, the yeast fitness came to 0.534.

Regarding U2C C5G C30G G44A, the yeast fitness was not above 0.5. A21C A43U: the yeast fitness turned out to be 0.902.

Regarding G6C C22A C31G G51A C66U, the yeast fitness was not above 0.5. With G6A G12C U16C A21U C66U, the yeast fitness is 0.571. The figure for G10C C22A C24G A65U is not above 0.5; for C5G A69C A70G it is 0.692.

Turning to U16A U64C C66U, the yeast fitness amounted to 0.68.

As for U16A A57G, the yeast fitness came out at 0.974. U8G U28C G38C C62U: the yeast fitness was not above 0.5. Under C30U A36G stands 0.927; under U2C U8C C34A A42C G68C, not above 0.5; under C31G C34U A57U, 0.561. On to U13A A40G A57U G68A, for which the yeast fitness came out at 0.524.

Turning to C24U G56A G67A, the yeast fitness is 0.731. With G23C C24G G63C A65U, the yeast fitness was not above 0.5. With A42U G50A, the yeast fitness is 0.743. For the variant G9A G58C, the yeast fitness amounted to 0.895. On to C4A G51A A70G, for which the yeast fitness was found to be 0.58. Under U19C C66U A69C stands 0.685; under C49U G56A, 1.03; under G9C A37G G41A, not above 0.5. U47A C55G G68A: the yeast fitness is not above 0.5. Regarding C4G G58A U64A, the yeast fitness is not above 0.5. For U3C C5G U19G C31A C46A G56A A57U, the yeast fitness is not above 0.5. The figure for C55G C60A C62A G68A A69U is not above 0.5. In the case of C4G G6A C24U A40U A65C A69U, the yeast fitness came to 0.815. On to C5U A15G C46G, for which the yeast fitness amounted to 0.892. Under U13A A69G stands 1.07; under C4G G6C A36C C62G C66A, not above 0.5. C24G C34G G38C C62G A69C: the yeast fitness was not above 0.5. In the case of A42G G50C, the yeast fitness stood at 0.634.

On to G6A A45G A69C, for which the yeast fitness was 0.748. For G12C G23C, the yeast fitness is 0.588.

Regarding G9A G12C U13A G25A C30G C66U, the yeast fitness was not above 0.5. On to G25A A43G C49U, for which the yeast fitness amounted to 0.94. As to A14C C29U G39C U54C, the yeast fitness is 0.678. The figure for C4A A21U A43G C62A is not above 0.5; for G12C C31G G51A C55G G68C it is 0.627. As to G56C U59C, the yeast fitness was determined as 0.607. Turning to C27A C61U, the yeast fitness turned out to be 0.891.

Consider C22G A37G C60A A70G, for which the yeast fitness was 0.501. As for U16A A21U C27U A40U C66A, the yeast fitness is not above 0.5. For G6A G39C C55G, the yeast fitness was not above 0.5. Turning to C5U C27U G48A G67C, the yeast fitness is not above 0.5.

For the variant A21G A45C U59C, the yeast fitness turned out to be 0.732. Under A15G G23U C24G A45G stands 0.554; under A20C C31U A42U, 0.643; under C29U G67A A70U, 0.52. C4G U64A: the yeast fitness was 0.707.

Regarding U7G C27U C49U, the yeast fitness was 0.59. On to G10A G39C, for which the yeast fitness is 0.763. For the variant C4U A20C C49U C61A, the yeast fitness is not above 0.5.

For C5U C34A U53A A57U A65U, the yeast fitness was not above 0.5.

Turning to C4G A37U C49A G52A C55U G56A, the yeast fitness came out at 0.688.

In the case of A21C A42U G58A, the yeast fitness amounted to 0.549. Under C11U A14G A21C C29U A37G C55U stands not above 0.5; under A42U G44C U53C, not above 0.5; under G6A U16A, 0.769. As to G6A U16C, the yeast fitness was determined as 0.974.

Take C22G A36C C61U: the yeast fitness is not above 0.5. Regarding A14C A45G G68C, the yeast fitness is not above 0.5. The figure for C22G C31G C55U C61G C62G is not above 0.5; for C46G C62U C66U it is 0.746. As for G6C G10A U16G C24U G50C, the yeast fitness came out at 0.609. Under A36C A37G C55A stands 0.534; under A21C A42U U54A, not above 0.5.

Take C4A A69G: the yeast fitness was 0.904.

For U2G C31A A69C, the yeast fitness is 0.557. On to C5U A15U C29U C31U C34U C66A, for which the yeast fitness is not above 0.5. The figure for C4G G23C C29U is 0.501; for G17U A37G A42U G48C C49U it is not above 0.5. In the case of C22U C31G C60G, the yeast fitness is not above 0.5.

Take C33A G41A: the yeast fitness was 0.635. As to C27U A40G C55U G56A U64G A69U, the yeast fitness was not above 0.5. For the variant C11A G12A A20C C29U, the yeast fitness was not above 0.5.

With C4U C62G, the yeast fitness was determined as 0.808. For C31G A36C, the yeast fitness turned out to be 0.555. Under C11A C27U C61G stands not above 0.5. Under C11U C27A G50A A69U stands not above 0.5; under G6A G9C U19C C24U U54C, not above 0.5. As for C49U G56C A70C, the yeast fitness is not above 0.5. Take C46A A69G: the yeast fitness amounted to 0.932. With C4U C31G C55U G68C, the yeast fitness is not above 0.5. For C11G G38A, the yeast fitness came to 0.63. The figure for G25C C31U U35C is 0.53; for U13G A36C it is 0.52. As for A40G A43U C55G, the yeast fitness amounted to 0.535.

For the variant A20U A21C C22U U53C U64A, the yeast fitness is 0.77. Take A37C A45U G51C: the yeast fitness was not above 0.5.

As to C4G A15C U28C C55G A57U, the yeast fitness was not above 0.5. For the variant U2A A15G A37U C49G, the yeast fitness is not above 0.5. C5G U7C C11G C31G: the yeast fitness was not above 0.5.

On to A15C C22A A70U, for which the yeast fitness was not above 0.5. Take A14U C22U A36U: the yeast fitness was determined as 0.571. The figure for U2A C5A C46U G50C is not above 0.5; for C5U C22G C29A A45U A70U it is 0.539; for C22A C29U C49U it is 0.622. The figure for U13A U54A A69U is 0.529. Take C4U C22G C60G: the yeast fitness is not above 0.5.

As to A20G A21C C30A G41C C66U, the yeast fitness came to 0.526. For A21C U32G, the yeast fitness was determined as 0.617. The figure for A21C C34G A43U is not above 0.5. On to U7A C30U A65C, for which the yeast fitness worked out at 0.633.

On to C5G A20G C34A A40U, for which the yeast fitness was not above 0.5. Under C11U A36G C60G A70C stands not above 0.5; under A21C G52C G67C, not above 0.5.

U35C A57C G68C: the yeast fitness is not above 0.5. As to A14C A15G G25C U32A A43C G63A A69C, the yeast fitness is not above 0.5. The figure for G18A A21G C66U is not above 0.5; for C60U G67C it is 0.828. On to U26A G38C U47G G58A, for which the yeast fitness was not above 0.5. The figure for C4G A14C G50C C62G is not above 0.5; for U7C U47C it is 0.895; for C11A U35A A37C A43G it is 0.511. The figure for C46U C60U is 0.807. For G23C U26C C46G, the yeast fitness stood at 0.57.

As to G6C A43U C61G C62A, the yeast fitness came out at 0.618. Take C34U G58C G63A A70C: the yeast fitness was not above 0.5.

With A20U A45C A65G, the yeast fitness came out at 0.576. In the case of A37C G39C C49U, the yeast fitness is not above 0.5. A21G C27A A37U G50A: the yeast fitness was 0.531. The figure for C30A U32C is 0.892; for U8C A42U A43G it is 0.507. For the variant A40C C49A G51C U59A, the yeast fitness is not above 0.5.

As to C30A A40G A65G, the yeast fitness amounted to 0.967.

As to U16G C30A A65G, the yeast fitness was 0.564. Take C30A A37G: the yeast fitness was 0.86. C31U C46A G58C: the yeast fitness came out at 0.645.

As to C5G A14U U28C C46G C61U, the yeast fitness was not above 0.5. Regarding U13C U47C G56C, the yeast fitness came out at 0.544.

Consider C4U C49G A70G, for which the yeast fitness is 0.602.

As for G9A A43U C49U, the yeast fitness was found to be 0.744.

With U2C A15C G23C C31A, the yeast fitness was not above 0.5. On to U7C A15G A20U C24G U35C A36C C61A, for which the yeast fitness is not above 0.5.

In the case of A14G C24A U26A C27G U32C C60U, the yeast fitness is not above 0.5.

Consider A21G U53G, for which the yeast fitness is 0.647. Take U8A C24A U28C: the yeast fitness is not above 0.5. In the case of U2C C5G C46U A70G, the yeast fitness is 0.994.

Regarding C61G A70C, the yeast fitness was 0.763.

For the variant C4U C22U U35C G56A A70C, the yeast fitness was not above 0.5. For C11U U35A G38A G52A G56C, the yeast fitness was not above 0.5. For U7A U54A U59C U64C, the yeast fitness is not above 0.5.

For C4G C5U A42G G67A, the yeast fitness is not above 0.5. On to A14C C30G A37G A45G G50A U59C G67C, for which the yeast fitness is not above 0.5. As to A15U C30G C34U C66U A70C, the yeast fitness was found to be 0.511.

Consider A21G A43C, for which the yeast fitness is 0.966. Under C4G U54G C62A stands 0.579; under U3A G6C A20U A36U, 0.571.

For the variant G17C C29U A37C G67A, the yeast fitness amounted to 0.575. In the case of A14U A20G G44C, the yeast fitness was not above 0.5.

With A14C G23A C34A C49G, the yeast fitness was not above 0.5. The figure for A45U G67U A69G is 0.536. For the variant U3C U8G, the yeast fitness turned out to be 0.581.

With A14G G18C G50C, the yeast fitness was not above 0.5. Take C5A G68C: the yeast fitness was determined as 0.802. A45U A65G G67U A69G: the yeast fitness is not above 0.5. Under C5G A42C G48A stands 0.587; under C11U A21U G41A A57C, not above 0.5. With A14U G38C C62A G67C, the yeast fitness was not above 0.5. U8A C33U A65U: the yeast fitness was 0.502.

Regarding C5U G10C A21U C22U C27U U32C C46U C61G, the yeast fitness was not above 0.5. As to U2G U13G U16C, the yeast fitness is not above 0.5. Consider C4A G6A C33U U53C, for which the yeast fitness is not above 0.5.
